According to ChEMBL document CHEMBL1129246, “Cardiovascular characterization of pyrrolo[2,1-d][1,5]benzothiazepine derivatives binding selectively to the peripheral-type benzodiazepine receptor (PBR): from dual PBR affinity and calcium antagonist activity to novel and selective calcium entry blockers” (J Med Chem, 1996):
pEC50, pIC50: −log10 of the molar value. Each block holds one molecule with its values, some of them ahead of it.

What was measured:
Translocator protein [1] = molecular target: T1, Translocator protein (Rattus norvegicus, UniProt P16257); test: Ability to inhibit [3H]-PK 11195 binding to peripheral-type benzodiazepine receptor(PBR) in rat cerebral cortex homogenate; Not active; format: tissue-based
Cavia porcellus [2] = species on record: Cavia porcellus; test: Percent decrease of negative inotropic activity on isolated guinea pig left atrium at 5*10e-5 M; format: functional, Cardiac atrium
In short: (§1)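 Guinea pig atria (300–400 g, either sex) in oxygenated Tyrode at 35 °C, pH 7.4. Right atria beat spontaneously; left atria paced at 1 Hz. Isometric force recorded after 45–60 min stabilisation. Cumulative concentrations 0.1–50 μmol/L in DMSO (bath ≤0.3%). Potency from log concentration–response curves by probit analysis, n = 6–8.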

Cavia porcellus [3] = species on record: Cavia porcellus; test: [Ca2+] antagonistic activity on K+ depolarized guinea pig aortic strips (at 5(10e-5) M).; format: functional, Aorta
In short: (§2)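 Guinea pig aortic strips under 1 g resting force, equilibrated 1 h in PSS, then contracted with 80 mmol/L KCl. At plateau (~30 min), compounds in DMSO added cumulatively at 0.1–50 μmol/L and relaxation recorded.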

[4] = molecular target: T2, Voltage-gated L-type calcium channel (Rattus norvegicus, UniProt P22002+Q02485+P27732); test: (§3) Inhibition of [3H]nitrendipine binding to L-type calcium channel receptor(CCR) in rat cerebral cortex homogenate; format: tissue-based
In short: (§4)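 Male Sprague–Dawley rat cortex homogenised in 50 mM Na-HEPES pH 7.4, washed five times, pellet stored at -70 °C. Incubated 90 min at 0 °C in the dark with 3×10^-10 M [3H]nitrendipine; compounds dissolved in 5% DMSO. Filtration, scintillation counting. IC50 by log-probit analysis of six displacer concentrations in triplicate. Ki by Prusoff's equation using Kd 0.25 nM.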

[5] = molecular target: T3, Voltage-dependent L-type calcium channel subunit alpha-1C (Rattus norvegicus, UniProt P22002); test: Ability to inhibit [3H]nitrendipine binding to the L-type calcium channel receptor(CCR) in rat heart homogenate.; format: tissue-based
In short: (§5)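 Rat hearts perfused through the aorta with ice-cold saline, then homogenised in 50 mM Na-HEPES pH 7.4, filtered through cheesecloth and washed five times. Incubated 90 min at 0 °C in the dark with 3×10^-10 M [3H]nitrendipine; compounds in 5% DMSO. IC50 by log-probit analysis of six displacer concentrations in triplicate.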

Cavia porcellus [6] = species on record: Cavia porcellus; test: Activity of chronotropic negative potency on guinea pig spontaneously beating right atrium; format: functional, Cardiac atrium; in short: as §1
[7] = molecular target: T2, Voltage-gated L-type calcium channel; test: Ability to inhibit [3H]nitrendipine binding to the calcium channel receptor(CCR) in rat cerebral cortex homogenate.; format: tissue-based
Cavia porcellus [8] = species on record: Cavia porcellus; test: [Ca2+] antagonistic activity on K+ depolarized guinea pig aortic strips (at 5(10e-5) M); format: functional, Aorta; in short: as §2
[9] = molecular target: T2, Voltage-gated L-type calcium channel; test: as §3; format: tissue-based; remark: listed apart in the source
In short: as §4, with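 “triplicate.” for “triplicate. Ki by Prusoff's equation using Kd 0.25 nM.”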

[10] = molecular target: T3, Voltage-dependent L-type calcium channel subunit alpha-1C; test: Ability to inhibit [3H]nitrendipine binding to the L-type calcium channel receptor(CCR) in rat heart homogenate; format: tissue-based
In short: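 Rat heart perfused via aorta with ice-cold saline, homogenized in 50 mM Na-HEPES pH 7.4, filtered through cheesecloth, washed five times at 48000g, and stored at -70 °C. Homogenate incubated 90 min at 0 °C in the dark with 3×10^-10 M [3H]nitrendipine; compounds in 5% DMSO. Bound counts taken after filtration. IC50 by log-probit from six concentrations in triplicate.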

Cavia porcellus [11] = species on record: Cavia porcellus; test: Activity of inotropic negative potency on stimulated guinea pig left atrium; format: functional; details: Cardiac atrium, read-out: ED50 (the source's name); in short: as §1
Cavia porcellus [12] = species on record: Cavia porcellus; test: Percent decrease of negative inotropic activity on isolated guinea pig left atrium at 1*10e-5 M; format: functional, Cardiac atrium; in short: as §1
Translocator protein [13] = molecular target: T1, Translocator protein; test: Ability to inhibit [3H]-PK 11195 binding to peripheral-type benzodiazepine receptor(PBR) in rat cerebral cortex homogenate.; format: tissue-based; details: for pIC50: read-out: IC50
Cavia porcellus [14] = species on record: Cavia porcellus; test: Percent decrease of negative chronotropic activity on isolated guinea pig spontaneously beating right atrium at 1*10e-4 M; format: functional, Cardiac atrium
Cavia porcellus [15] = species on record: Cavia porcellus; test: Percent decrease of negative chronotropic activity on isolated guinea pig spontaneously beating right atrium at 1*10e-5 M; format: functional, Cardiac atrium; in short: as §1
Cavia porcellus [16] = species on record: Cavia porcellus; test: IC50 activity of [Ca2+] antagonistic potency on K+ depolarized guinea pig aortic strips; format: functional; details: Aorta; in short: as §2
Cavia porcellus [17] = species on record: Cavia porcellus; test: Activity of chronotropic negative potency on guinea pig spontaneously beating right atrium.; format: functional, Cardiac atrium; in short: as §1
[18] = molecular target: T3, Voltage-dependent L-type calcium channel subunit alpha-1C; test: Ability to inhibit [3H]nitrendipine binding to the L-type calcium channel receptor(CCR) in rat heart homogenate; Not active; format: tissue-based; in short: as §5
Cavia porcellus [19] = species on record: Cavia porcellus; test: [Ca2+] antagonistic activity on K+ depolarized guinea pig aortic strips at 5*10e-5 M; format: functional, Aorta; in short: as §2
[20] = molecular target: T2, Voltage-gated L-type calcium channel; test: Ability to inhibit [3H]nitrendipine binding to the calcium channel receptor(CCR) in rat cerebral cortex homogenate; Not active; format: tissue-based; in short: as §4
Cavia porcellus [21] = species on record: Cavia porcellus; test: Percent decrease of negative chronotropic activity on isolated guinea pig spontaneously beating right atrium at 1*10e-6 M; format: functional, Cardiac atrium; in short: as §1
Cavia porcellus [22] = species on record: Cavia porcellus; test: Activity of inotropic negative potency on stimulated guinea pig left atrium.; format: functional; details: Cardiac atrium, read-out: ED50 (the source's name)
In short: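 Isolated left atria from guinea pigs (300–400 g, either sex), Tyrode PSS gassed with 95% O2–5% CO2, 35 °C, pH 7.4, driven at 1 Hz by rectangular pulses; isometric force recorded after 45–60 min stabilization.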

Cavia porcellus [23] = species on record: Cavia porcellus; test: [Ca2+] antagonistic activity on K+ depolarized guinea pig aortic strips at 10e-4 M; format: functional; details: Aorta

SMILES: COc1ccc(C2=C(OC(=O)c3cc(OC)c(OC)c(OC)c3)c3cccn3-c3cc(C(F)(F)F)ccc3S2)cc1
- IC50 (Translocator protein [1]): Not Active

SMILES: CCCC(=O)OC1=C(c2ccccc2)Sc2ccccc2-n2cccc21
- IC50 [7]: 0.00488 µM

SMILES: COc1ccc(C2=C(OC(=O)c3cc(OC)c(OC)c(OC)c3)c3cccn3-c3ccccc3S2)cc1
- IC50 (Translocator protein [1]): Not Active

SMILES: COc1ccc(C2=C(OC(=O)c3cc(OC)c(OC)c(OC)c3)c3cccn3-c3cc(Cl)ccc3S2)cc1
- IC50 (Translocator protein [13]): Not Active

SMILES: COc1ccc(C2=C(OC(C)=O)c3cccn3-c3cc(Cl)ccc3S2)cc1
- IC50 [7]: 0.132 µM

SMILES: CC(=O)OC1=C(c2ccccc2)Sc2ccc(Cl)cc2-n2cccc21
- IC50 [7]: 0.15 µM
- pIC50 (Translocator protein [13]): 6.25

SMILES: CC(=O)OC1=C(c2ccccc2)Sc2ccccc2-n2cccc21
- IC50 [7]: 0.006 µM
- pIC50 [5]: 6.66

SMILES: COc1ccc(C2=C(OC(=O)N(C)C)c3cccn3-c3ccccc3S2)cc1
- IC50 [7]: 0.42 µM
- IC50 [18]: Not Active

SMILES: COc1ccc(C2=C(OC(C)=O)c3cccn3-c3ccccc3S2)cc1
- Decrease (Cavia porcellus [15]): 26%
- Decrease (Cavia porcellus [2]): 86%
- Inhibition (Cavia porcellus [19]): 27%
- pEC50 (Cavia porcellus [11]): 6.51
- IC50 [7]: 0.00013 µM
- pIC50 [5]: 6.47

SMILES: COc1ccc(C2=C(OC(C)=O)c3cccn3-c3cc(C(F)(F)F)ccc3S2)cc1
- IC50 (Translocator protein [1]): Not Active
- IC50 [7]: > 2 µM

SMILES: CCCC(=O)OC1=C(c2ccc(OC)cc2)Sc2ccccc2-n2cccc21
- IC50 [7]: 0.016 µM
- pIC50 [5]: 6.82

SMILES: CCCCC(=O)OC1=C(c2ccccc2)Sc2ccccc2-n2cccc21
- pIC50 [5]: 6.21

SMILES: CC(=O)OC1=C(c2ccccc2)Sc2ccccc2-n2c(CN(C)C)ccc21
- pIC50 (Translocator protein [13]): < 5.70

The next lines start with results.

- Ki [4]: 0.013 µM
- pIC50 [5]: 7.92
SMILES: CC(=O)O[C@@H]1c2ccc(CN(C)C)n2-c2cccc(Cl)c2S[C@@H]1c1ccccc1
- Decrease (Cavia porcellus [2]): 41%
- Inhibition (Cavia porcellus [3]): 32%
- ED30 (Cavia porcellus [6]): 0.85 µM

- IC50 [7]: 5.2 µM
SMILES: CC(=O)O[C@@H]1c2ccc(CN(C)C)n2-c2ccccc2S[C@@H]1c1ccccc1

- Ki [9]: 0.00019 µM
- pIC50 [10]: 7.77
- pEC50 (Cavia porcellus [11]): 6.09
- pIC50 (Translocator protein [13]): < 5.70
SMILES: COc1ccc(C2Sc3ccccc3-n3c(CN(C)C)ccc32)cc1 (stereo unspecified)
- Inhibition (Cavia porcellus [8]): 10%
- Decrease (Cavia porcellus [12]): 75%
- Decrease (Cavia porcellus [14]): 30%

- pEC50 (Cavia porcellus [11]): 6.15
- IC50 [7]: 0.136 µM
- pIC50 (Cavia porcellus [16]): 5.35
SMILES: COc1ccc([C@H]2Sc3ccccc3-n3c(CN(C)C)ccc3[C@H]2OC(C)=O)cc1
- Inhibition (Cavia porcellus [8]): 56%
- Decrease (Cavia porcellus [15]): 90%
- Decrease (Cavia porcellus [2]): 87%
- ED30 (Cavia porcellus [6]): 1.5 µM

- pEC50 (Cavia porcellus [11]): 6.18
- IC50 [7]: 0.0033 µM
- Ki [4]: 0.0015 µM
SMILES: COc1ccc([C@H]2Sc3ccc(Cl)cc3-n3c(CN(C)C)ccc3[C@H]2OC(C)=O)cc1
- Decrease (Cavia porcellus [15]): 61%
- ED30 (Cavia porcellus [17]): 0.88 µM
- Decrease (Cavia porcellus [2]): 83%
- Inhibition (Cavia porcellus [3]): 40%

- IC50 [7]: 0.96 µM
- pIC50 (Translocator protein [13]): < 5.70
SMILES: CC(=O)OC1=C(c2ccccc2)Sc2ccc(Cl)cc2-n2c(CN(C)C)ccc21

- pIC50 (Translocator protein [13]): < 5.70
SMILES: COc1ccc(C2=C(OC(C)=O)c3ccc(CN(C)C)n3-c3cc(Cl)ccc3S2)cc1

- IC50 [7]: 0.3 µM
SMILES: CC(=O)O[C@@H]1c2ccc(CN(C)C)n2-c2cc(C(F)(F)F)ccc2S[C@@H]1c1ccccc1

- IC50 [20]: 1.23 µM
- IC50 [18]: Not Active
SMILES: CC(=O)O[C@@H]1c2ccc(CN(C)C)n2-c2cc(Cl)ccc2S[C@@H]1c1ccccc1

- pEC50 (Cavia porcellus [22]): 6.10
SMILES: COc1ccc([C@@H]2Sc3ccccc3N(CCN(C)C)C(=O)[C@@H]2OC(C)=O)cc1 [DILTIAZEM]
- Decrease (Cavia porcellus [21]): 94%
- ED30 (Cavia porcellus [17]): 0.07 µM
- Decrease (Cavia porcellus [12]): 78%
- inhibition at 100 µM (Cavia porcellus [23]): 88%
